Laboratory results published in article PMC3999704 (Current Chemical Genomics and Translational Medicine, 2014).

How the values were obtained:
Assay type in all cases: cell-based, rat
GH3.TRE-Luc cells = test: Cell viability assay, intracellular ATP content; settings: over the range of concentrations used within the 24 h treatment, presence of 1 nM T3
[1] = test system: thyroid hormone receptor (TR); test: qHTS GH3.TRE-Luc luciferase reporter gene assay, agonist mode; settings: LOPAC library screen
Outline: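 Cells were held 20 h in serum-free assay medium (DMEM:F12 with insulin, ethanolamine, selenite, apotransferrin and BSA), then detached and dispensed in 5 µl/well. After 4–5 h at 37°C, compound or DMSO was pinned in (final DMSO 0.46 or 0.92%) for 24 h. One-Glo was added, 30 min at room temperature, then luminescence read. Data were normalized to 100 nM T3 (100%) and DMSO (0%).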

[2] = test system: thyroid hormone receptor (TR); settings: 24 well format, 24h, normalized to total protein values
Outline: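 GH3.TRE-Luc cells were seeded at 150,000/well in DMEM:F12 with 15 mM HEPES, 10% FBS and Pen/Strep. After 24 h the medium was changed to PCM medium for another 24 h. Cells were then exposed 24 h to ligands in 0.2% DMSO. Luciferase was read from lysed cells and cell number estimated by BCA protein assay. Duplicates per dose, ≥3 experiments.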

Compound | induction of the reporter gene luciferase activity [2] | also measured
O=c1[nH]cc(F)c(=O)[nH]1 [5-fluorouracil] |  | cytotoxicity (GH3.TRE-Luc cells): without apparent cytotoxicity
NCCCC(=O)O [GABA] |  | response in this assay [1]: did not show any response
N[C@@H](Cc1cc(I)c(Oc2ccc(O)c(I)c2)c(I)c1)C(=O)O [T3, triiodothyronine] | showed the expected induction profiles | 
O=S(=O)(c1ccccc1)N(CC(F)(F)F)c1ccc(C(O)(C(F)(F)F)C(F)(F)F)cc1 [T0901317] | neither the RAR-specific ligand TTNPB nor the LXR-specific ligand T0901317 activated the reporter gene | 
C/C(=C\c1ccc(C(=O)O)cc1)c1ccc2c(c1)C(C)(C)CCC2(C)C [TTNPB] | neither the RAR-specific ligand TTNPB nor the LXR-specific ligand T0901317 activated the reporter gene | 
